We go through 1 compound from ChEMBL document CHEMBL1145462, “In vivo pharmacodynamic activity of the glycopeptide dalbavancin” (Antimicrob Agents Chemother, 2007).

Assay type in all cases: functional
Assay [1] concerns Staphylococcus aureus. As to the kind of experiment: Antibacterial activity against Staphylococcus aureus 307109 by microdilution method. In outline: (§1)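 MIC and MBC were determined by CLSI broth microdilution, in duplicate on at least two occasions. Staphylococci were grown in Mueller-Hinton broth and agar; pneumococci were plated on sheep blood agar.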
In general terms: Dilution methods test growth across graded concentrations, often in twofold steps.

The test system of assay [2] is Staphylococcus aureus. Briefly: Antibacterial activity against Staphylococcus aureus 33591 by microdilution method. In outline: (§2)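 MICs in duplicate on at least two occasions by standard CLSI broth microdilution; S. aureus grown and quantified in Mueller-Hinton broth/agar.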
Assay [3] deals with Staphylococcus aureus. As to the kind of experiment: Antibacterial activity against Staphylococcus aureus ATCC 25923 by microdilution method. In outline: as §1
In assay [4] the test system is Staphylococcus aureus. Briefly: Antibacterial activity against Staphylococcus aureus 31005 by microdilution method. In outline: as §1
Assay [5] concerns Staphylococcus aureus. Briefly: Antibacterial activity against Staphylococcus aureus Smith by microdilution method. In outline:
as §2

In brackets after ≈: the same amount, converted by molar mass.

The MIC is the least concentration at which growth counts as inhibited. Consider `COc1cccc(OC)c1C(=O)N[C@@H]1C(=O)N2[C@@H]1SC(C)(C)[C@@H]2C(=O)O` [METHICILLIN], for which the MIC in assay [1] was over 8 µg/mL; in assay [2] it was over 8 µg/mL; in assay [3], 0.12 µg/mL (≈ 0.315 µM); in assay [4] it was 0.12 µg/mL (≈ 0.315 µM); in assay [5], 0.12 µg/mL (≈ 0.315 µM).
